Bioassay records deposited in PubChem by Broad Institute.
An excerpt weighted towards active compounds, which were near 2.4% of everything screened.
Rtt109 HAT inh: inhibitors of Candida albicans Rtt109/Vps75 histone acetyltransferase. Q5AAJ8. purified Rtt109/Vps75, ThioGlo CoA-SH fluorescence, 4 h. inhibition, % at 34.9 µM. 0.16% of 330,000 active;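 active = inhibition of at least 50% in every replicate; inconclusive = best replicate reaches 50% inhibition but some replicates fall short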
INS-1E GSIS act: primary screen for activators of insulin secretion dependent on glucose, INS-1E cells, GLuc reporter luminescence | INS-1E GLuc reporter insulin secretion, 2-3 h | activation, % at 16.6 µM | 0.61% of 370,000 active;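 active = lowest replicate activation of at least 40%, so every replicate reaches that level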;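 note: 0% = median of neutral control wells and 100% = median of IBMX positive control wells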
miR-122 sensor: blocks miR-122 activity in Huh7 sensor cells | Huh7 miR-122 Renilla luciferase sensor, 48 h; neutral wells = 0, positive control = 100 | activation (reporter increase), % at 12.5 µM | 0.3% of 340,000 active;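 active = mean replicate activation score at least 90 and every replicate individually at or above 90; inconclusive = only one of the two criteria met; inactive = neither criterion met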;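 note: higher luciferase means less miR-122 activity so hits act as miR-122 inhibitors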
Env fusion inh: inhibitors of HIV Env-mediated cell fusion; HeLa-JRFL Env/CEM21 cell fusion, luciferase; inhibition, % at 12.3 µM; 1.1% of 360,000 active; AID 651610;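 active = mean replicate inhibition score of at least 50 and every replicate individually at or above 50; inconclusive = only one of the two criteria met; inactive = mean below 50 and not all replicates reaching 50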;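 note: 0% = plate neutral controls and 100% = maraviroc near 300 nM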
Cneo AK release: causes C. neoformans cell lysis; adenylate kinase release luminescence, 4 h; normalised: neutral wells 0, clomiphene wells 100; lysis activity, % at 15 µM; 0.2% of 360,000 active;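 active = mean lysis activity across replicates of at least 80%, whatever share of replicates individually reach that level; inactive = mean lysis activity below 80%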
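Assay system: log-phase C. neoformans yeast / Quantity: yeast cell density of 5 × 10^6 cells/mL / Medium: fresh YPD growth medium / Compound: single dose / Timing: static 4 h at 37 °C with compound, 1 h detection / Measured by: adenylate kinase release luminescence / Read-out: lysis from increased AK signal / Benchmarks: Clomiphene as positive lysis control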
dFosB activator: activators of mouse delta FosB homodimer. AID 493131. P13346. purified delta FosB, TAMRA-CDK5 oligo fluorescence polarization; percent of positive-control signal above neutral wells. 0.99% of 340,000 active. activation, % at 25 µM;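 active = mean activation above about 17%, with every replicate also reaching it, limit read from the data, passing the limit was not always enough; inconclusive = only one of the two conditions met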
Target sequence (P13346 whole entry, looked up): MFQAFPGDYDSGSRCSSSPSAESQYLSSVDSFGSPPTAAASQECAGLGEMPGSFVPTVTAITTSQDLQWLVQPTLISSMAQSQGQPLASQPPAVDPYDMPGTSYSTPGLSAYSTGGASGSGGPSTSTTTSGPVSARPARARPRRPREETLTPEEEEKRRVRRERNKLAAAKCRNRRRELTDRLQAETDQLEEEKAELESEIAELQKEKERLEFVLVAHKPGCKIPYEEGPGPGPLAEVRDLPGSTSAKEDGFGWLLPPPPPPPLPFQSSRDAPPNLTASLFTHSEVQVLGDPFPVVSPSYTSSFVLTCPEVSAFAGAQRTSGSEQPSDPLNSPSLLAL
* hit, by the source's call; ? = inconclusive; / = not tested or not shown; ! = not confirmed by another sample; [ ] = dose if it differs, or a comment.

SMILES	Rtt109 HAT inh	INS-1E GSIS act	miR-122 sensor	Env fusion inh	Cneo AK release	dFosB activator
CCN(CC)CCNCc1cc(Br)ccc1OCC(=O)NCc1ccccc1	4.1	-4.2	/	0.8	/	1.5
CO[C@H]1CN(C)C(=O)c2ccc(NC(C)=O)cc2OC[C@H](C)N(Cc2cncnc2)C[C@H]1C	/	-1.4	/	-7.7[16.7 µM]	/	/
C[C@@H]1CN([C@@H](C)CO)C(=O)Cc2cc(NC(=O)CCCN(C)C)ccc2O[C@H]1CN(C)C(=O)Nc1ccccc1	/	8.9	/	/	/	/
CCCN1C(=O)c2ccccc2NC1c1ccc(Cl)c(Cl)c1 (configuration not stated)	0.6	-20.1	1.6	32.4	0.6	-5.7
O=C(CCl)Nc1ccc(Oc2cnc3ccccc3n2)cc1	8.7	/	-1.1	55.5*	-0.4	-1.7
CC(O)c1nc2ccc(Cc3ccc4nc(C(C)O)[nH]c4c3)cc2[nH]1 (configuration not stated)	10.2	45.8*	8.0	/	4.0	-3.3
COc1ccc(NC(=O)C2CCCN2S(=O)(=O)c2ccc3c(c2)CCC(=O)N3)cc1 (configuration not stated)	4.3	2.7	-5.5	-6.6	-0.8	-3.3
O=C(Nc1ccccc1F)N[C@@H]1CC[C@H](CCNC(=O)C2CCC2)O[C@H]1CO	/	4.0	/	7.6[16.7 µM]	-4.6	/
O=C1COc2ccc(C(=O)NCc3ccco3)cc2N1	66.9*	20.6	3.3	/	0.0	-12.1
Cc1ccc(S(=O)(=O)N(C)C[C@@H]2Oc3ccc(NC(=O)CCCCCC(=O)Nc4ccccc4N)cc3CC(=O)N([C@H](C)CO)C[C@@H]2C)cc1	/	10.8	-1.4[16.7 µM]	72.5*[16.7 µM]	3.8	/
COc1ccc(/C(C)=N/NC(=O)Cn2nc([N+](=O)[O-])cc2C)cc1	8.1	51.0*	/	-20.4	/	1.5
CCC(/C=C1\Oc2ccc(OC)cc2N1C)=C\c1sc2ccccc2[n+]1CCCS(=O)(=O)[O-]	7.1	/	-2.5	-17.3	2.0	25.7*
COCCNc1nc(Oc2ccc(C(N)=O)cc2)c2sccc2n1	/	91.6*	-6.9	8.7	-0.6	/
C/C=C/c1ccc([C@H]2[C@@H](CN(C)C(=O)CC)N(C(=O)C3CC3)[C@H]2CO)cc1	/	5.2	/	/	/	/
CO[C@H]1CN(C)C(=O)c2cc(NC(=O)c3nc4ccccc4s3)ccc2OC[C@H](C)N(Cc2cncnc2)C[C@@H]1C	/	-0.3	/	17.1[16.7 µM]	-3.8	/
O=C(CCC(=O)NNc1nc2ccccc2c2nc(-c3ccccc3)nn12)NCCCN1CCOCC1	2.2	13.6	/	-13.4	/	-24.3
Clc1ccc2c(NCCNC3CCCCC3)ccnc2c1	-2.8	21.1	-2.7	30.3	0.5	45.0*
CCc1nnc(NC(=O)Cn2c(=O)oc3ccccc32)s1	-18.2	17.5	4.0	/	0.1	6.0
O=C(CCN1CCCCC1)N[C@H]1CC[C@@H](CCn2cc(-c3ccccc3)nn2)O[C@H]1CO	/	0.5	/	2.6[16.7 µM]	0.0	/
CCCc1nc(N)sc1C(=O)OCC	0.0	112.1*	2.8	/	2.3	-3.4
Cc1ccc(C(C(=O)NC2CCCCC2)N(C(=O)Cc2c[nH]c3ccccc23)c2ccccc2)o1 (configuration not stated)	3.7	/	34.2	111.6*	-2.0	-10.6
O=C(COc1ccccc1)NNc1c2ccccc2nc2ccccc12	-3.9	/	-14.6	/	3.6	-3.4
COc1ccc(CNC(=O)c2c(C)oc3c2C(=O)c2ccccc2C3=O)cc1	-3.6	/	11.9	63.7*	-2.5	-11.2
O=C(Cc1cccs1)N(Cc1cccs1)C1(C(=O)NC2CCCCC2)CCCCC1	-12.7	/	2.5	78.9*	3.5	-10.7
CC(=O)N1CCOc2ccc(S(=O)(=O)NCCc3ccccc3)cc21	4.5	-0.8	3.8	4.5	-1.0	-6.3
C[C@@H]1CN([C@@H](C)CO)C(=O)Cc2cc(NC(=O)CCCCCC(=O)Nc3ccccc3N)ccc2O[C@@H]1CN(C)C(=O)Nc1ccccc1	/	10.8	-4.4[16.7 µM]	-3.3[16.7 µM]	0.1	/
O=C(Nc1ccc(F)cc1)Nc1ccc2c(c1)[C@@H]1C[C@@H](CC(=O)N3CCCCC3)O[C@@H](CO)[C@@H]1O2	/	-12.2	-5.0[16.7 µM]	-9.4[16.7 µM]	-1.1	/
